Test [1] concerns the target Tyrosine-protein kinase BTK (Homo sapiens, UniProt Q06187). As to the kind of experiment: Inhibition of human recombinant full-length N-terminal His-tagged BTK expressed in baculovirus infected Sf9 insect cells measured after 60 mins by ADP-Glo kinase assay. In general terms: ADP-Glo first removes unused ATP, then detects ADP through luciferase.
A short description of test [2]: Antiproliferative activity against human Raji cells measured after 48 hrs by CCK-8 assay. In kind it is functional, cell-based. In short, it runs like this: (§1)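 Cells seeded at 2000–3000 cells/well and kept one day at 37 °C, 5% CO₂ in RPMI1640 with 10% FBS. Viability was read by CCK-8 absorbance at 450 nm, and seeding was adjusted to give 0.5–1.2 absorbance. IC50 was derived by curve fitting.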
(Tetrazolium dyes change colour on reduction, which living cells bring about.)

Test [3] in a line: Antiproliferative activity against human Ramos cells measured after 48 hrs by CCK-8 assay. In kind it is functional, cell-based. In short, it runs like this: as §1
Test [4] relates to Ramos. As to the kind of experiment: Induction of apoptosis in human Ramos cells assessed as early apoptotic cells at 10 uM measured after 48 hrs by Annexin V-FITC/propidium iodide based flow cytometry relative to control. In kind it is functional. The procedure, abridged:
(§2)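 Ramos cells at 1–5 × 10⁵ cells/well were treated for 48 h in medium with 5% FBS, with a DMSO solvent control. They were […], stained with Annexin V-FITC/propidium iodide, and analysed by flow cytometry.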
On the technique in general: In flow cytometry, cells or beads pass a laser one at a time.

The subject of test [5] is Ramos. Briefly: Induction of apoptosis in human Ramos cells assessed as viable cells at 10 uM measured after 48 hrs by Annexin V-FITC/propidium iodide based flow cytometry relative to control. In kind it is functional. The procedure, abridged: as §2
A short description of test [6]: Cell cycle arrest in human Ramos cells assessed as accumulation at G2/M phase at 10 uM measured after 48 hrs by propidium iodide based flow cytometry (reference value: 4.98 %). In kind it is functional. In short, it runs like this: (§3)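 Ramos cells at about 2 × 10⁵ cells/well were treated for 48 h, then fixed overnight in 70% ethanol at 4 °C. After a PBS wash they were stained with propidium iodide for 10 min under subdued light. Cell-cycle phase distribution was determined by flow cytometry.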

The test system of test [7] is Ramos. As to the kind of experiment: Induction of apoptosis in human Ramos cells assessed as necrotic cells at 10 uM measured after 48 hrs by Annexin V-FITC/propidium iodide based flow cytometry (reference value: 0.2 %). In kind it is functional. The procedure, abridged:
as §2

The nature of test [8]: Cell cycle arrest in human Ramos cells assessed as accumulation at S phase at 10 uM measured after 48 hrs by propidium iodide based flow cytometry (reference value: 55.07 %). In kind it is functional. The procedure, abridged:
as §3

Test [9] in a line: Cell cycle arrest in human Ramos cells assessed as accumulation at G0/G1 phase at 10 uM measured after 48 hrs by propidium iodide based flow cytometry (reference value: 39.95 %). In kind it is functional. The procedure, abridged: as §3
Test [10] deals with Ramos. Briefly: Induction of apoptosis in human Ramos cells assessed as late apoptotic cells at 10 uM measured after 48 hrs by Annexin V-FITC/propidium iodide based flow cytometry relative to control. In kind it is functional. The procedure, abridged:
as §2

Test [11] has as its system Ramos. Briefly: Induction of apoptosis in human Ramos cells assessed as late apoptotic cells at 1 uM measured after 48 hrs by Annexin V-FITC/propidium iodide based flow cytometry relative to control. In kind it is functional. In short, it runs like this:
as §2

Test [12] can be described thus: Cell cycle arrest in human Ramos cells assessed as accumulation at G2/M phase at 1 uM measured after 48 hrs by propidium iodide based flow cytometry (reference value: 4.98 %). In kind it is functional. The procedure, abridged: as §3
Test [13] deals with Ramos. As to the kind of experiment: Induction of apoptosis in human Ramos cells assessed as early apoptotic cells at 1 uM measured after 48 hrs by Annexin V-FITC/propidium iodide based flow cytometry relative to control. In kind it is functional. In short, it runs like this: as §2
The subject of test [14] is Ramos. As to the kind of experiment: Induction of apoptosis in human Ramos cells assessed as early apoptotic cells at 5 uM measured after 48 hrs by Annexin V-FITC/propidium iodide based flow cytometry relative to control. In kind it is functional. The procedure, abridged:
as §2

Test [15] relates to Ramos. Briefly: Induction of apoptosis in human Ramos cells assessed as late apoptotic cells at 5 uM measured after 48 hrs by Annexin V-FITC/propidium iodide based flow cytometry relative to control. In kind it is functional. The procedure, abridged:
as §2

Test [16] concerns Ramos. Briefly: Induction of apoptosis in human Ramos cells assessed as necrotic cells at 5 uM measured after 48 hrs by Annexin V-FITC/propidium iodide based flow cytometry (reference value: 0.2 %). In kind it is functional. The procedure, abridged:
as §2

Test [17] in a line: Cell cycle arrest in human Ramos cells assessed as accumulation at S phase at 5 uM measured after 48 hrs by propidium iodide based flow cytometry (reference value: 55.07 %). In kind it is functional. The procedure, abridged: as §3
A short description of test [18]: Cell cycle arrest in human Ramos cells assessed as accumulation at G0/G1 phase at 1 uM measured after 48 hrs by propidium iodide based flow cytometry (reference value: 39.95 %). In kind it is functional. In short, it runs like this: as §3
A short description of test [19]: Cell cycle arrest in human Ramos cells assessed as accumulation at S phase at 1 uM measured after 48 hrs by propidium iodide based flow cytometry (reference value: 55.07 %). In kind it is functional. In short, it runs like this:
as §3

In test [20] the test system is Ramos. Briefly: Induction of apoptosis in human Ramos cells assessed as viable cells at 5 uM measured after 48 hrs by Annexin V-FITC/propidium iodide based flow cytometry relative to control. In kind it is functional. The settings on record: read-out: Activity. The procedure, abridged:
as §2

In test [21] the test system is Ramos. Briefly: Induction of apoptosis in human Ramos cells assessed as viable cells at 1 uM measured after 48 hrs by Annexin V-FITC/propidium iodide based flow cytometry relative to control. In kind it is functional. To be noted: read-out: Activity. In short, it runs like this:
as §2

Test [22] can be described thus: Cell cycle arrest in human Ramos cells assessed as accumulation at G2/M phase at 5 uM measured after 48 hrs by propidium iodide based flow cytometry (reference value: 4.98 %). In kind it is functional. In short, it runs like this:
as §3

Test [23] is described as follows: Cell cycle arrest in human Ramos cells assessed as accumulation at G0/G1 phase at 5 uM measured after 48 hrs by propidium iodide based flow cytometry (reference value: 39.95 %). In kind it is functional. The procedure, abridged: as §3
In test [24] the test system is Ramos. As to the kind of experiment: Induction of apoptosis in human Ramos cells assessed as necrotic cells at 1 uM measured after 48 hrs by Annexin V-FITC/propidium iodide based flow cytometry (reference value: 0.2 %). In kind it is functional. The procedure, abridged: as §2

Molecules are shown by their SMILES. pIC50: −log10 of the molar value.

Sequence of Tyrosine-protein kinase BTK (Q06187 whole entry): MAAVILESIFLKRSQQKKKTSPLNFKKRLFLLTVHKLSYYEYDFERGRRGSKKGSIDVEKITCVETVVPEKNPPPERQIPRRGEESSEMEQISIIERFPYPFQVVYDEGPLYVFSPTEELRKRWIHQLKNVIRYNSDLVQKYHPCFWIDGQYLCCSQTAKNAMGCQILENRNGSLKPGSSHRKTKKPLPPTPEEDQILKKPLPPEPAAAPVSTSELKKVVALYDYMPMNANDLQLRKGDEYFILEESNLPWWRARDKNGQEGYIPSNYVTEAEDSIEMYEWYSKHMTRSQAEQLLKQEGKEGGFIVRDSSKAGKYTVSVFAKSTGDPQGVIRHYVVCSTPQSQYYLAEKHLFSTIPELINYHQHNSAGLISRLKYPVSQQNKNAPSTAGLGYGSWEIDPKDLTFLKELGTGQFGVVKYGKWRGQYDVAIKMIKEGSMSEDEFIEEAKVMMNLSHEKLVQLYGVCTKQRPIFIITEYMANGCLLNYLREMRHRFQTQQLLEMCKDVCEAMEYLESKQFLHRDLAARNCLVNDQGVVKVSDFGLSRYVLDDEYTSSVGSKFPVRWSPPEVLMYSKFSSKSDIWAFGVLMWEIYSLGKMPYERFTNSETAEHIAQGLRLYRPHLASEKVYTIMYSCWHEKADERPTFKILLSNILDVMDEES

As a reminder, the pIC50 is the negative decadic logarithm of the IC50, by convention in mol/L. For the compound `C=CC(=O)Nc1cccc(Nc2nc(Nc3ccc(CP(=O)(OCC)OCC)cc3)ncc2F)c1`, the pIC50 in [1] is 7.49; in test [2] it was 4.46; in test [3], 5.03.
Taken in the same sequence, the figures for `C=CC(=O)Nc1cccc(Nc2nc(Nc3ccc(OCCCP(=O)(OCC)OCC)cc3)ncc2F)c1` were 7.67, 4.79 and 4.94.
On to `C=CC(=O)Nc1cccc(Nc2nc(Nc3ccc(CP(=O)(OCC)N4CCOCC4)cc3)ncc2Cl)c1` (stereo not drawn), for which the pIC50 in test [1] is 6.95; in test [2], 5.11; in test [3], 4.56.
As for `C=CC(=O)N1CCC[C@@H](n2nc(-c3ccc(Oc4ccccc4)cc3)c3c(N)ncnc32)C1` [IBRUTINIB], the Activity with Ramos [4] came to 37%; in the test on Ramos [5], 52%; in test [6], 6.57%; in the test with Ramos [7], 0.1%; in test [8] it was 50.2%; in test [9] it was 43.2%.
Consider `C=CC(=O)Nc1cccc(Nc2nc(Nc3ccc(OCCCP(=O)(OCC)OCC)cc3)ncc2Cl)c1`, for which the pIC50 was 7.97 in test [1], 5.22 in [2] and 5.27 in test [3].
With `C=CC(=O)Nc1cccc(Nc2nc(Nc3ccc(OCCOC)cc3)ncc2F)c1` [SPEBRUTINIB], the Activity in the test with Ramos [4] was 21.1%; in test [6], 20.9%; in the test with Ramos [7] it was 4.3%; in test [8], 47.9%; in the test with Ramos [10], 20.4%; in [9], 31%. In addition, the viability at 10 µM in the test with Ramos [5] (Homo sapiens, Ramos, 48 h, read-out: Activity) came to 54.2%.
Take `C=CC(=O)Nc1cccc(Nc2nc(Nc3ccc(OCCCP(=O)(OCC)N4CCOCC4)cc3)ncc2Cl)c1` (stereo not drawn): the Activity in the test on Ramos [11] was 5.9%; in test [12], 7.68%; with Ramos [13], 27.7%; in test [6], 11.2%; with Ramos [14], 37.6%; in test [8], 50.8%. For the same compound, the Activity was determined as 7.5% in the test with Ramos [15]; 14.7% in the test with Ramos [16]; 54.3% in test [17]; 36.9% in test [18]; 38% in test [9]; 55.4% in [19]. The Activity in test [22] turned out to be 9.29%; in [23] it was 36.4%; in the test with Ramos [24], 15.6%. The pIC50 in test [1] was 9.09; in [2], 5.17; in test [3] it was 5.50. The viability at 5 µM with Ramos [20] is 40.2%. In addition, the viability at 1 µM in the test with Ramos [21] amounted to 50.9%.
Turning to `C=CC(=O)Nc1cccc(Nc2nc(Nc3ccc(CP(=O)(OCC)OCC)cc3)ncc2Cl)c1`, the pIC50 in test [1] is 8.91; in test [2], 4.87; in [3], 4.93.
